Consider three molecules from ChEMBL document CHEMBL1777774, “A novel, broad-spectrum antitumor compound containing the 1-hydroxycyclohexa-2,5-dien-4-one group: the disclosure of a new antitumor pharmacophore in protoapigenone 1” (Bioorg Med Chem Lett, 2011).

Data set [1] deals with Mus musculus. The experiment in a line: Toxicity in […] H22 tumor-nearing ICR mouse assessed as decrease in total nucleated bone marrow cells at 10 mg/kg, ip for 7 days measured on day 9. It is filed as organism-based. Also on record: dose 10 mg/kg, route intraperitoneal; scale not given: the % may be the effect or the level left. The conditions noted are these: in vivo, 168 h. A digest of the protocol:
(§1)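 H22-bearing ICR mice dosed ip 10 mg/kg/day in 10% ethanol for 7 days from day 2, with vehicle controls. Killed day 9 and femoral marrow flushed. Nucleated cells counted with a Coulter Counter. Granulocytic and erythroid cells per femur counted on May-Grünwald-Giemsa-stained marrow smears.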

The test system of a further data set is RPMI-8226. The experiment in a line: Antitumor activity against human RPMI8226 cells assessed as cell proliferation after 24 hrs by MTT assay. It is filed as functional, cell-based. As to conditions: RPMI-8226, 24 h. Put shortly:
(§2)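 Cells seeded at 2000 per well in 96-well plates and allowed to adhere. Compounds in DMSO, diluted in culture medium, added at 0.1–100 μM (eight wells per concentration) for 24 h. DMSO vehicle control. MTT 0.5 mg/mL (in PBS) for 4 h, then medium removed and DMSO added, absorbance read at 570 nm. IC50 from concentration vs percent absorbance plot. Mean ± SD, n = 4.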
On the technique in general: Tetrazolium assays rely on reduction of a dye to a coloured formazan, in cell work by metabolically active cells.

A further data set concerns U-266. The experiment in a line: Antitumor activity against human U266 cells assessed as cell proliferation after 24 hrs by MTT assay. In kind it is functional, cell-based. The conditions noted are these: U-266, 24 h. A digest of the protocol: as §2
The subject of data set [2] is Mus musculus. The experiment in a line: Toxicity in […] H22 tumor-nearing ICR mouse assessed as body weight at 10 mg/kg, ip for 7 days measured on day 9 relative to control. It is filed as organism-based. Also on record: dose 10 mg/kg, route intraperitoneal. The conditions noted are these: in vivo, 168 h. Put shortly:
(§3)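 H22-bearing ICR mice (10 per group, plus a saline-injected normal group) dosed ip at 10 mg/kg/day in 10% ethanol for 7 days from day 2. Vehicle given to controls. On day 9 blood was taken for WBC count, and body weight, thymus and spleen were weighed. Thymus or spleen index = organ weight (mg)/body weight (g).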

Data set [3] relates to Mus musculus. The experiment in a line: Toxicity in […] H22 tumor-nearing ICR mouse assessed as spleen index at 10 mg/kg, ip for 7 days measured on day 9 relative to control. It is filed as organism-based. Also on record: dose 10 mg/kg, route intraperitoneal. The conditions noted are these: in vivo, 168 h. A digest of the protocol:
as §3

The test system of a further data set is H22. The experiment in a line: Antitumor activity against mouse H22 tumor-nearing ICR mouse assessed as inhibition of tumor growth at 10 mg/kg, ip for 7 days measured on day 9. It is filed as functional. The conditions noted are these: route intraperitoneal. A digest of the protocol:
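ICR mice given H22 ascites cells from serial passage, 0.2 ml of 1×10^7 cells/ml injected subcutaneously into right flank, 10 mice per group. From day 2, 10 mg/kg/day ip in 10% ethanol (10 ml/kg) for 7 days. Cyclophosphamide 10 mg/kg as reference, vehicle-treated tumor model group. Killed day 9, tumors weighed. Inhibition = (model − treated tumor weight)/model weight × 100%.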

Another data set relates to MDA-MB-231. The experiment in a line: Antitumor activity against human MDA-MB-231 cells assessed as cell proliferation after 24 hrs by MTT assay. As to conditions: MDA-MB-231, 24 h. In kind it is functional, cell-based. A digest of the protocol: as §2
Another data set has as its system HepG2. The experiment in a line: Antitumor activity against human HepG2 cells assessed as cell proliferation after 24 hrs by MTT assay. It is filed as functional, cell-based. The conditions noted are these: HepG2, 24 h. A digest of the protocol: as §2
Another data set has as its system HEK293. The experiment in a line: Cytotoxicity against human HEK293 cells assessed as cell proliferation after 24 hrs by MTT assay. It is filed as cell-based. As to conditions: HEK293, 24 h. Put shortly: as §2
For another data set, the system named is PC-3. The experiment in a line: Antitumor activity against human PC3 cells assessed as cell proliferation after 24 hrs by MTT assay. In kind it is functional, cell-based. The conditions noted are these: PC-3, 24 h. Put shortly:
as §2

In data set [4] the test system is Mus musculus. The experiment in a line: Toxicity in […] H22 tumor-nearing ICR mouse assessed as white blood cell count at 10 mg/kg, ip for 7 days measured on day 9 relative to control. In kind it is organism-based. Also on record: dose 10 mg/kg, route intraperitoneal. As to conditions: in vivo, 168 h. Put shortly: as §3
Another data set has as its system PBMC. The experiment in a line: Cytotoxicity against human PBMC assessed as cell proliferation after 24 hrs by MTT assay. It is filed as cell-based. Put shortly: as §2
The test system of a further data set is PANC-1. The experiment in a line: Antitumor activity against human PANC1 cells assessed as cell proliferation after 24 hrs by MTT assay. It is filed as functional, cell-based. The conditions noted are these: PANC-1, 24 h. Put shortly: as §2
Data set [5] concerns Mus musculus. The experiment in a line: Toxicity in […] H22 tumor-nearing ICR mouse assessed as decrease in ratio of granulocytic and erythroid cell system at 10 mg/kg, ip for 7 days measured on day 9. It is filed as organism-based, Erythrocyte. Also on record: dose 10 mg/kg, route intraperitoneal; scale not given: the % may be the effect or the level left. As to conditions: in vivo, 168 h. A digest of the protocol: as §1

A further data set relates to SK-OV-3. The experiment in a line: Antitumor activity against human SKOV3 cells assessed as cell proliferation after 24 hrs by MTT assay. In kind it is functional, cell-based. As to conditions: SK-OV-3, 24 h. Put shortly: as §2
For the next data set, the system named is MCF7. The experiment in a line: Antitumor activity against human MCF7 cells assessed as cell proliferation after 24 hrs by MTT assay. In kind it is functional, cell-based. As to conditions: MCF7, 24 h. Put shortly: as §2
For data set [6], the system named is Mus musculus. The experiment in a line: Toxicity in […] H22 tumor-nearing ICR mouse assessed as thymus index at 10 mg/kg, ip for 7 days measured on day 9 relative to control. It is filed as organism-based. Also on record: dose 10 mg/kg, route intraperitoneal. As to conditions: in vivo, 168 h. Put shortly: as §3

The term IC50 denotes the point on the concentration scale where inhibition reaches its midpoint. The term inhibition in vivo denotes the relative decrease from the control value, in per cent.

Each structure is given as a SMILES string.

As to `O=C1C=CC(O)(c2cc(=O)cco2)C=C1`, the Activity result in the data set with Mus musculus [1], with Mus musculus [2], in the data set on Mus musculus [3], in the data set on Mus musculus [4], in the data set on Mus musculus [5] and in the data set on Mus musculus [6] was “Non-toxic” throughout. Also, the IC50 with RPMI-8226 was 13.5 µM; with U-266 it was 9.44 µM; with MDA-MB-231, 0.38 µM; in the data set with HepG2, 1.76 µM; in the data set with HEK293, 30 µM; in the data set with PC-3, 3.43 µM. The concentration for half-maximal inhibition (IC50) in the data set with PBMC was 49.3 µM; in the data set with PANC-1 it was 3.08 µM; with SK-OV-3, 0.64 µM; in the data set with MCF7 it was 0.71 µM. In addition, in the data set with H22, the inhibition in vivo at 10 mg/kg amounted to 34.1%.
Consider `O=P1(N(CCCl)CCCl)NCCCO1` (stereo not given) [CYCLOPHOSPHAMIDE ANHYDROUS], for which the inhibition in vivo at 10 mg/kg in the data set on H22 was determined as 41.7%.
For `O=C1C=CC(O)(c2cc(=O)c3c(O)cc(O)cc3o2)C=C1` [PROTOAPIGENONE], the Activity with Mus musculus [1] is listed as 51.52%; in the data set with Mus musculus [2] it was “Non-toxic”; in the data set with Mus musculus [3] it was “Non-toxic”; in the data set with Mus musculus [4] it was “Non-toxic”; in the data set on Mus musculus [5] it was 36.9%; in the data set with Mus musculus [6], “Non-toxic”. The 50% inhibitory concentration (IC50) came to 3.93 µM in the data set on RPMI-8226; 7.66 µM in the data set on U-266; 1.7 µM in the data set on MDA-MB-231; 7.77 µM with HepG2; 6.79 µM in the data set on HEK293; 6.13 µM in the data set on PC-3. Also, the 50% inhibitory concentration (IC50) in the data set on PBMC amounted to 8.11 µM; in the data set on PANC-1, 22.1 µM; with SK-OV-3, 0.71 µM; in the data set on MCF7, 5.5 µM. Moreover, the inhibition in vivo at 10 mg/kg with H22 is < 5%.
